Converted amounts (≈) assume the structure as drawn.
Key:
Enterococcus faecium [1] = experiment: Antibacterial activity against vancomycin resistant Enterococcus faecium 700221 assessed as inhibition of bacterial growth measured after 24 hrs; format: functional
Staphylococcus aureus [2] = experiment: Antibacterial activity against Staphylococcus aureus 29213 assessed as inhibition of bacterial growth measured after 24 hrs; format: functional
Enterococcus faecalis [3] = experiment: Antibacterial activity against vancomycin resistant Enterococcus faecalis 51575 assessed as inhibition of bacterial growth measured after 24 hrs; format: functional
Enterococcus faecium [4] = experiment: Antibacterial activity against Enterococcus faecium 35667 assessed as inhibition of bacterial growth measured after 24 hrs; format: functional
Escherichia coli = experiment: Antibacterial activity against Escherichia coli JW5503 delta tolC mutant assessed as inhibition of bacterial growth measured after 24 hrs; details: JW5503, 24 h
Enterococcus faecalis [5] = experiment: Antibacterial activity against Enterococcus faecalis 29212 assessed as inhibition of bacterial growth measured after 24 hrs; details: Enterococcus faecalis, 29212, 24 h
Staphylococcus aureus [6] = experiment: Antibacterial activity against Methicillin resistant Staphylococcus aureus 43300 assessed as inhibition of bacterial growth measured after 24 hrs; format: functional
[7] = Efflux ratio of MIC for Escherichia coli 25922 to MIC for Escherichia coli JW5503; format: functional
Summary of the method: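 Ratio of the MIC against wild-type E. coli ATCC 25922 to the MIC against the tolC deletion mutant JW5503. Both MICs were read after 24 h, n = 3. Not determined when the MIC was >50 μM for both strains.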

Structure (SMILES) | MIC (Enterococcus faecium [1]) [µM] | MIC (Staphylococcus aureus [2]) [µM] | MIC (Enterococcus faecalis [3]) [µM] | MIC (Enterococcus faecium [4]) [µM] | MIC (Escherichia coli) [µM] | MIC (Enterococcus faecalis [5]) [µM] | MIC (Staphylococcus aureus [6]) [µM] | Ratio [7]
CC(=O)NC[C@H]1CN(c2ccc(-c3ccc(O)cc3)c(F)c2)C(=O)O1 | 0.39 (≈ 0.134 µg/mL) | 0.78 (≈ 0.269 µg/mL) | 0.39 (≈ 0.134 µg/mL) | 0.78 (≈ 0.269 µg/mL) | 1.56 (≈ 0.537 µg/mL) | 0.39 (≈ 0.134 µg/mL) | 0.78 (≈ 0.269 µg/mL) | > 32
CC(=O)NC[C@H]1CN(c2ccc(-c3ccc(COC(=O)c4ccc(B(O)O)cc4)cc3)c(F)c2)C(=O)O1 | 0.39 (≈ 0.197 µg/mL) | 0.78 (≈ 0.395 µg/mL) | 0.39 (≈ 0.197 µg/mL) | 0.78 (≈ 0.395 µg/mL) | 3.13 (≈ 1.58 µg/mL) | 0.78 (≈ 0.395 µg/mL) | 0.78 (≈ 0.395 µg/mL) | > 16
CC(=O)NC[C@H]1CN(c2ccc(-c3ccc(COC(=O)c4cccc(B(O)O)c4)cc3)c(F)c2)C(=O)O1 | > 50 | 1.56 (≈ 0.79 µg/mL) | 0.78 (≈ 0.395 µg/mL) | > 50 | 3.13 (≈ 1.58 µg/mL) | > 50 | 0.78 (≈ 0.395 µg/mL) | > 16
CC(=O)NCC1CN(c2ccc(-c3ccc(COC(=O)c4ccc(B(O)O)cc4)cc3)c(F)c2)C(=O)O1 (stereo not drawn) | 1.56 (≈ 0.79 µg/mL) | 3.13 (≈ 1.58 µg/mL) | 1.56 (≈ 0.79 µg/mL) | 3.23 (≈ 1.64 µg/mL) | 6.25 (≈ 3.16 µg/mL) | 3.13 (≈ 1.58 µg/mL) | 1.56 (≈ 0.79 µg/mL) | > 8
CC(=O)NCC1CN(c2ccc(-c3ccc(COC(=O)c4ccc(B(O)O)cc4Cl)cc3)c(F)c2)C(=O)O1 (stereo not drawn) | 3.13 (≈ 1.69 µg/mL) | 3.13 (≈ 1.69 µg/mL) | 3.13 (≈ 1.69 µg/mL) | 3.13 (≈ 1.69 µg/mL) | 25 (≈ 13.5 µg/mL) | 3.13 (≈ 1.69 µg/mL) | 3.13 (≈ 1.69 µg/mL) | > 2
CC(=O)NCC1CN(c2ccc(-c3ccc(COC(=O)c4ccccc4)cc3)c(F)c2)C(=O)O1 (stereo not drawn) | 3.13 (≈ 1.45 µg/mL) | 3.13 (≈ 1.45 µg/mL) | 3.13 (≈ 1.45 µg/mL) | 6.25 (≈ 2.89 µg/mL) | > 50 | 3.13 (≈ 1.45 µg/mL) | 3.13 (≈ 1.45 µg/mL) | –
CC(=O)NC[C@H]1CN(c2ccc(-c3cccc(CO)c3)c(F)c2)C(=O)O1 | 1.56 (≈ 0.559 µg/mL) | 3.13 (≈ 1.12 µg/mL) | 3.13 (≈ 1.12 µg/mL) | 1.56 (≈ 0.559 µg/mL) | 3.13 (≈ 1.12 µg/mL) | 1.56 (≈ 0.559 µg/mL) | 1.56 (≈ 0.559 µg/mL) | > 16
CC(=O)NC[C@H]1CN(c2ccc(-c3ccc(OC(=O)c4ccc(B(O)O)cc4)cc3)c(F)c2)C(=O)O1 | > 50 | > 50 | > 50 | > 50 | > 50 | > 50 | > 50 | –
CC(=O)NC[C@H]1CN(c2ccc(-c3ccc(CO)cc3)c(F)c2)C(=O)O1 | 0.78 (≈ 0.28 µg/mL) | 1.56 (≈ 0.559 µg/mL) | 0.78 (≈ 0.28 µg/mL) | 0.78 (≈ 0.28 µg/mL) | 1.56 (≈ 0.559 µg/mL) | 0.78 (≈ 0.28 µg/mL) | 0.78 (≈ 0.28 µg/mL) | > 32
CC(=O)NCC1CN(c2ccc(-c3ccc(COC(=O)c4ccc(B(O)O)c(F)c4)cc3)c(F)c2)C(=O)O1 (stereo not drawn) | 1.56 (≈ 0.818 µg/mL) | 1.56 (≈ 0.818 µg/mL) | 0.78 (≈ 0.409 µg/mL) | 1.56 (≈ 0.818 µg/mL) | 12.5 (≈ 6.55 µg/mL) | 1.56 (≈ 0.818 µg/mL) | 1.56 (≈ 0.818 µg/mL) | > 4
O=C(O)c1cn(C2CC2)c2cc(N3CCNCC3)c(F)cc2c1=O [CIPROFLOXACIN] | – | 1.5 (≈ 0.497 µg/mL) | 3 (≈ 0.994 µg/mL) | – | – | – | – | –
CC(=O)NC[C@H]1CN(c2ccc(-c3ccc(CN)cc3)c(F)c2)C(=O)O1 | 1.56 (≈ 0.558 µg/mL) | 3.13 (≈ 1.12 µg/mL) | 1.56 (≈ 0.558 µg/mL) | 0.78 (≈ 0.279 µg/mL) | 6.25 (≈ 2.23 µg/mL) | 1.56 (≈ 0.558 µg/mL) | 3.13 (≈ 1.12 µg/mL) | > 8
CC(=O)NC[C@H]1CN(c2ccc(N3CCOCC3)c(F)c2)C(=O)O1 [LINEZOLID] | 6.25 (≈ 2.11 µg/mL) | 6.25 (≈ 2.11 µg/mL) | 6.25 (≈ 2.11 µg/mL) | 12.5 (≈ 4.22 µg/mL) | 75 (≈ 25.3 µg/mL) | 6.25 (≈ 2.11 µg/mL) | 6.25 (≈ 2.11 µg/mL) | > 1
CC(=O)NC[C@H]1CN(c2ccc(-c3ccc(CNC(=O)c4ccc(B(O)O)cc4)cc3)c(F)c2)C(=O)O1 | 0.39 (≈ 0.197 µg/mL) | 0.78 (≈ 0.394 µg/mL) | 0.39 (≈ 0.197 µg/mL) | 0.39 (≈ 0.197 µg/mL) | 0.78 (≈ 0.394 µg/mL) | 0.39 (≈ 0.197 µg/mL) | 0.78 (≈ 0.394 µg/mL) | > 64
CC(=O)NC[C@H]1CN(c2ccc(-c3ccc(CNC(=O)c4cccc(B(O)O)c4)cc3)c(F)c2)C(=O)O1 | 0.78 (≈ 0.394 µg/mL) | 0.78 (≈ 0.394 µg/mL) | 0.39 (≈ 0.197 µg/mL) | 0.78 (≈ 0.394 µg/mL) | 0.78 (≈ 0.394 µg/mL) | 0.39 (≈ 0.197 µg/mL) | 0.78 (≈ 0.394 µg/mL) | > 64
CC(=O)NCC1CN(c2ccc(-c3ccc(COC(=O)c4ccc(B(O)O)cc4F)cc3)c(F)c2)C(=O)O1 (stereo not drawn) | 1.56 (≈ 0.818 µg/mL) | 1.56 (≈ 0.818 µg/mL) | 1.56 (≈ 0.818 µg/mL) | 1.56 (≈ 0.818 µg/mL) | 25 (≈ 13.1 µg/mL) | 1.56 (≈ 0.818 µg/mL) | 1.56 (≈ 0.818 µg/mL) | > 2
O=C(O)c1ccc(B(O)O)cc1 | > 50 | > 50 | > 50 | > 50 | > 50 | > 50 | > 50 | –
CC(=O)NC[C@H]1CN(c2ccc(-c3cccc(COC(=O)c4ccc(B(O)O)cc4)c3)c(F)c2)C(=O)O1 | 0.78 (≈ 0.395 µg/mL) | 0.78 (≈ 0.395 µg/mL) | 0.39 (≈ 0.197 µg/mL) | 0.78 (≈ 0.395 µg/mL) | 3.13 (≈ 1.58 µg/mL) | 0.78 (≈ 0.395 µg/mL) | 0.78 (≈ 0.395 µg/mL) | > 16
CC(=O)NCC1CN(c2ccc(-c3ccc(COC(=O)c4ccc(B(O)O)c(Cl)c4)cc3)c(F)c2)C(=O)O1 (stereo not drawn) | 1.56 (≈ 0.844 µg/mL) | 1.56 (≈ 0.844 µg/mL) | 1.56 (≈ 0.844 µg/mL) | 1.56 (≈ 0.844 µg/mL) | 25 (≈ 13.5 µg/mL) | 1.56 (≈ 0.844 µg/mL) | 1.56 (≈ 0.844 µg/mL) | > 2
